Compound activity (PubChem BioAssay)
In the library only some 3.5% were active in any assay of this set; here they are far more common.
RGS4 block: RGS4 inhibitors, primary screen, cell-based, HEK293 M3R inducible RGS4, calcium flux. Regulator of G-protein signaling 4 (Homo sapiens), P49798. Fluo-4 calcium flux; hits give high values; triggered by carbachol at its EC20. B-score at 10 µM. actives 0.45% (n = 310,000);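 active = B-score, a plate-corrected calcium signal, over three deviations above library mean, with baseline fluorescence within five deviations of library mean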;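 also: RGS4 expression induced by doxycycline in cells with stable M3 receptor; B-score is computed from the integrated fluorescence ratio over baseline after carbachol; higher B-score means a larger calcium signal and so more RGS4 inhibition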
Target sequence (P49798 whole entry, looked up): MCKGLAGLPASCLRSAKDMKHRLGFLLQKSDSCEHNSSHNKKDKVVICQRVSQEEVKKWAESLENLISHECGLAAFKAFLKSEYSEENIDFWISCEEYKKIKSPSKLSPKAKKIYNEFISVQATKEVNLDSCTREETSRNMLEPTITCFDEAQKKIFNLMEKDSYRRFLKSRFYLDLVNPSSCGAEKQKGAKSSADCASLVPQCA
RGS4 pot: RGS4 potentiators or activators, primary screen, cell-based, HEK293 M3R inducible RGS4, calcium flux. carbachol calcium flux Fluo4; hits give low values. B-score at 10 µM. actives 0.92% (n = 310,000);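 active = B-score of the integrated calcium signal more than 4 SD below the library mean, with starting fluorescence not abnormally high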;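 also: negative B-score means reduced calcium response which marks RGS4 activation or potentiation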
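Assay system: Inducible-RGS4 HEK293 cells carrying M3 receptor | Schedule: Compound preincubation 20 min at room temperature before agonist | Signal: Kinetic calcium fluorescence imaging with Fluo4-AM dye, 2 µM | Read-out basis: B score from integrated fluorescence ratio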
MrgX1 antagonist: antagonists of human MrgX1 receptor, primary screen, HEK293 cells, Fluo-4 calcium flux; B-score at 10 µM; BAM8-22 antagonism; hits give low values; AID 588676, 2011; Mas-related G-protein coupled receptor member X1 (Homo sapiens), Q96LB2; actives 1.3% (n = 310,000);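 active = calcium-response B-score plate-corrected more than 3 library SD below zero, starting fluorescence within 5 deviations, no agonist response on first addition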;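 also: peak minus trough fluorescence over baseline after final BAM8-22 challenge near maximal dose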
Target sequence (Q96LB2 whole entry, looked up): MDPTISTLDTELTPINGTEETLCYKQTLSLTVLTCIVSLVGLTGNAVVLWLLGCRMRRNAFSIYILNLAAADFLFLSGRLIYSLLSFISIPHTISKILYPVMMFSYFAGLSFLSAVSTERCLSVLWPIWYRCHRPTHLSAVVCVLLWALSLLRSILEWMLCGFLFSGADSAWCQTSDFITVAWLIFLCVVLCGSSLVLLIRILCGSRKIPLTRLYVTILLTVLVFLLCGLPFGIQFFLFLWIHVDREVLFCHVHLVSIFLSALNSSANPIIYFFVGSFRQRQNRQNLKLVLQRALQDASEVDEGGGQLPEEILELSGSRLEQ
MrgX1 PAM: positive allosteric modulators of MrgX1, primary screen, HEK293 cells, Fluo-4 calcium flux. B-score at 10 µM. actives 0.63% (n = 310,000). AID 588675, 2011. Mas-related G-protein coupled receptor member X1 (Homo sapiens), Q96LB2. FDSS; hits give high values;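 active = plate-corrected calcium response at least 3 library SD above typical, normal starting fluorescence, not activating the receptor alone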;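 also: compound read alongside a low EC10 to EC30 dose of BAM8-22 agonist; peak minus trough fluorescence over baseline measured at the second addition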
MrgX1 ag: agonists of human MrgX1 receptor, primary screen, HEK293 cells, Fluo-4 calcium flux. B-score at 10 µM. Fluo-4 calcium fluorescence, agonist mode; hits give high values. AID 588627, 2011. actives 0.44% (n = 310,000);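 active = calcium response B-score plate-corrected fluorescence ratio at least 3 library SD, with starting fluorescence B-score inside 5 SD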
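Test system: HEK293 cells stably expressing human MrgX1 receptor; Input: fifteen thousand cells per well; Dosing: compound delivered in addition one of three; Schedule: overnight seeding, then 1 h dark dye loading; Technique: Fluo-4 NW calcium fluorescence; Measure: B-scored fluorescence response ratio; Controls: positive and negative controls per plate.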
Numbers stand for hits; . = inactive; / = no result shown.

SMILES | RGS4 block | RGS4 pot | MrgX1 antagonist | MrgX1 PAM | MrgX1 ag
COc1ccc(OC)c(NC(=O)COC(=O)CCCN2C(=O)c3ccccc3C2=O)c1 | . | . | -9 | . | .
COc1ccc(S(=O)(=O)N2CCN(c3c(C)cccc3C)CC2)cc1OC | . | . | . | . | .
CCCCCCN1N=C(C)C(C(=O)c2ccc(Cl)cc2)C1=O (configuration not stated) | . | . | . | . | 66.4
CCOc1ccc(C(CC(=O)O)NC(=O)COc2ccccc2)cc1OC (configuration not stated) | . | . | -5.8 | . | .
O=C(CSc1nnc(-c2ccccc2)n1C1CCCCC1)Nc1ccc(S(=O)(=O)Nc2ccccn2)cc1 | . | . | . | . | .
CCCn1c(=O)c(C(=O)NNC(=O)c2ccc(Cl)cc2Cl)c(O)c2ccccc21 | . | . | . | . | 38
CCOc1c(OC(C)=O)ccc(/C=C2\N=C(SCC)SC2=O)c1[N+](=O)[O-] | . | -7.1 | . | . | .
O=[N+]([O-])c1ccc(N/N=C/c2ccccc2O)cc1 | . | . | -4.9 | . | .
CN1CCN(/N=C/c2c3ccccc3c(Cl)c3ccccc23)CC1 | . | . | . | 9.3 | .
O=C1S/C(=C/c2ccc(N3CCOCC3)o2)C(=O)N1Cc1ccc(F)cc1 | . | . | . | . | 46
Cc1ccccc1/C=C/c1nc2ccccc2c(=O)n1Cc1ccccc1 | . | -7.4 | . | . | .
COc1cc(C(=O)N/N=C/c2ccc(OC(=O)c3ccccc3Cl)cc2)ccc1O | . | -11 | . | . | .
COc1ccc(CN2CCC(CO)(Cc3ccccc3C(F)(F)F)CC2)c(F)c1 | . | -7.1 | . | . | .
COc1ccc(NS(=O)(=O)c2ccc(O)c(NC(=O)c3ccc(S(=O)(=O)N4CCCCCC4)cc3)c2)cc1 | . | -7.8 | . | . | .
COc1cc([N+](=O)[O-])cc(/C=C2/SC(=S)N(Cc3ccccc3)C2=O)c1O | . | -7.6 | . | . | 43
O=C(Nc1ccccc1-c1nnc(SCc2ccc(Cl)cc2)o1)c1ccccc1 | . | . | -7.1 | . | .
CCOC(=O)c1c(NC(=O)CSc2nnc(-c3cccc(C)c3)n2CC)sc(C(C)=O)c1C | . | -7 | . | . | .
CC(c1ccccc1)N(CCC(c1ccccc1)C1CCOC(C)(C)C1)C(=O)c1ccco1 (configuration not stated) | . | . | . | . | .
C#CCOCCOCCOCCNc1nc(N2CCOCC2)nc(N2CCN(C(=O)[C@H]([C@@H](C)O)n3cc(CCCCN)nn3)CC2)n1 | . | . | . | . | .
Cc1c(Br)c([N+](=O)[O-])nn1CC(=O)Nc1ccc(C(C)C)cc1 | . | . | . | . | .
CNCc1ccccc1Sc1ccc(O)c(O)c1 | . | -7.5 | -5.7 | . | .
CCOC(=O)Nc1ccc2c(c1)ncn2C1CCCCC1 | . | . | . | . | .
CCOC(=O)/C=C/C(=O)Nc1ccc(Oc2ccccc2)cc1 | . | . | . | . | .
Oc1ccc(/C=N/Nc2nc(-c3ccc(Cl)cc3)cc(C(F)(F)F)n2)cc1 | . | . | . | . | .
O=C(NCc1ccccn1)c1ccc(Cl)cc1Cl | . | . | . | . | .
SMILES | RGS4 block | RGS4 pot | MrgX1 antagonist | MrgX1 PAM | MrgX1 ag
O=C1CC(c2ccccc2)Cc2nc(NCc3ccco3)ncc21 (configuration not stated) | . | . | . | . | .
CC(C)(C)C(=O)NCCCc1nc2ccccc2n1CCCOc1ccc(Cl)cc1 | . | . | -5.1 | . | .
C=CCn1c(CCCNC(=O)C(C)(C)C)nc2ccccc21 | . | . | . | . | .
CC(CCc1ccccc1)NC(=O)C1CCN(S(=O)(=O)c2ccc(F)cc2)CC1 (configuration not stated) | . | . | . | . | .
COC(=O)C(C)Oc1ccc2c(c1)O/C(=C\c1ccco1)C2=O (configuration not stated) | . | -9.07 | . | . | .
O=C(NN1C(=O)C2C(c3ccccc3)C=CC(c3ccccc3)C2C1=O)c1cccc(Br)c1 (configuration not stated) | . | -10 | . | . | .
Nc1cc(C(=O)O)c(N)c2c1C(=O)c1ccccc1C2=O | . | . | -5.7 | . | .
CCOc1cc(/C=C2/C(=N)N3N=C(CC)SC3=NC2=O)ccc1OC(=O)c1ccco1 | . | . | . | . | 34.1
CCOc1ccc(-c2cc(C(=O)N3CCN(c4ccccn4)CC3)c3ccccc3n2)cc1 | . | . | . | . | .
Cc1c(NC(=O)c2cc(-c3cccs3)nc3ccccc23)c(=O)n(-c2ccccc2)n1C | . | . | . | . | .
COc1ccc(CCNC(=O)CSc2ccccc2)cc1OC | . | . | . | . | .
O=C(COc1cccnc1[N+](=O)[O-])NCCc1ccc(Cl)cc1 | . | . | . | . | .
CCCCOP(=O)(c1ccc(N(C)C)cc1)C(Nc1ccccc1)c1ccccc1 (configuration not stated) | . | -7.3 | . | . | .
CCOP(=O)(c1ccc(N(C)C)cc1)C(O)c1cc(OC)c(OC)c(OC)c1 (configuration not stated) | . | . | -4.8 | . | .
O=Cc1cn(CCC(=O)O)nc1-c1cccc(Cl)c1 | . | . | . | . | .
Clc1cccc(Cc2ccc(Cl)nn2)c1 | . | . | . | . | .
O=C(CC(Sc1ccc(Br)cc1)C(=O)O)c1ccc(F)cc1 (configuration not stated) | 6.28 | . | . | . | .
CCOP(=O)(OCC)C(NC(=O)Nc1ccc(C)c(Cl)c1)c1ccccc1 (configuration not stated) | . | . | -7.84 | . | .
C#CCOCCOCCOCCNc1nc(N2CCN(C(=O)CCCCCCCCCCNC(=O)[C@H](CCCCN)n3cc(C[C@@H](C)CC)nn3)CC2)nc(N2CCN(C(=O)CCCCCCCCCCNC(=O)[C@H](CCCCN)n3cc(C[C@@H](C)CC)nn3)CC2)n1 | / | / | . | . | 89
Cc1nc2nc(Cc3ccccc3)[nH]n2c(=O)c1Cc1ccccc1 | / | / | . | . | .
Cc1cccc(N2C(=O)c3ccc(C(=O)Nc4ccccn4)cc3C2=O)c1 | . | . | . | . | .
COc1ccc2c(C)cc(SCC(=O)N3CCOCC3)nc2c1 | . | . | . | . | .
CCOC(=O)C1=C(C)N=c2s/c(=C\c3ccc(OC(C)=O)cc3)c(=O)n2C1/C=C/c1ccccc1 (configuration not stated) | . | -11 | . | . | .
CC1=[N+](C)N(c2ccccc2)C(=O)C1N=Cc1c(Cl)cccc1Cl (configuration not stated) | . | . | . | . | 30.7
CCN(CC)S(=O)(=O)c1cccc(NC(=O)CC2CCCC2)c1 | . | . | . | . | .
CC(COc1cccc2ccccc12)CN1CCN(C)CC1 (configuration not stated) | . | . | . | . | .
COc1ccc(-c2cc(C3CC3)nc(SCC(=O)c3cccs3)c2C#N)cc1 | . | . | . | . | .
